Tests used:
[1] = tested on: Matrix protein 2 (Influenza A virus (A/Udorn/307/1972(H3N2))), P0DOF8 [S31N]; experiment: Inhibition of Influenza A virus M2 S31N mutant ion channel expressed in 293Trex cells at 100 uM after 2 mins by patch clamp assay; format: cell-based
[2] = tested on: Influenza A virus; experiment: Antiviral activity against amantadine-resistant Influenza A virus A/WSN/33(H1N1) expressing M2 S31N mutant ion channel infected in MDCK cells assessed as protection against virus induced cytopathic effect after 48 hrs by microscopic analysis; format: functional, organism-based, A/WSN/1933(H1N1)
Summary of the method: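 MDCK cells were grown 24 h to a confluent monolayer and rinsed twice. They were infected with 100 TCID50 virus for 2 h at 37 °C in 5% CO2, and the inoculum was removed. Serial two-fold compound dilutions in DMEM with 1.5 µg/mL trypsin were added for 48 h at 34 °C in 5% CO2. CPE percentage was scored microscopically. IC50 came from non-linear regression, as the mean of 2–3 determinations.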

[3] = tested on: Influenza A virus; experiment: Antiviral activity against amantadine-resistant Influenza A virus A/WSN/33(H1N1) expressing M2 S31N mutant ion channel infected in MDCK cells assessed as cell viability after 48 hrs by MTT assay; format: functional, organism-based, A/WSN/1933(H1N1)
Summary of the method: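 Infected MDCK cells were given compound for 48 h, and the CPE-based result was confirmed by MTT viability. MTT was added from a 5 mg/mL stock for 4 h at 37 °C, stopped with DMSO, and read as absorbance at 490 nm. The 50% effective concentration was calculated by the Reed–Muench method, as the mean of 2–3 determinations.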

[4] = tested on: Matrix protein 2 (Influenza A virus (A/Udorn/307/1972(H3N2))), P0DOF8 [S31N]; experiment: Inhibition of Influenza A virus M2 S31N mutant ion channel expressed in Xenopus oocytes at 100 uM after 2 mins by two-electrode voltage clamp assay; format: cell-based
Summary of the method: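 A/M2 channel (S31N for line 7, wild type for line 9) was expressed in Xenopus oocytes and recorded by two-electrode voltage clamp. Compound was applied at 100 µM, and the percentage inhibition of channel current was taken after 2 min. Values are mean ± SD.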

Compound: Cc1nc[nH]c1CN[C@@H]1C[C@@H]2C[C@H]([C@H]1C)C2(C)C
- inhibition [1]: 27%
- IC50 ([2]; read-out: IC50): 95.5 µM

Compound: C[C@@H]1[C@H]2C[C@@H](C[C@H]1NCc1cnc(C(C)(C)C)[nH]1)C2(C)C
- IC50 [3]: 11.6 µM
- IC50 ([2]; read-out: IC50): 9.7 µM

Compound: C[C@@H]1[C@H]2C[C@@H](C[C@H]1NCc1cnc(C3CC3)[nH]1)C2(C)C
- IC50 ([2]; read-out: IC50): 29.4 µM

Compound: C[C@@H]1[C@H]2C[C@@H](C[C@H]1NCc1cnc(C3CCCC3)[nH]1)C2(C)C
- IC50 [2]: Not Active

Compound: CC(C)Cc1ncc(CN[C@@H]2C[C@@H]3C[C@H]([C@H]2C)C3(C)C)[nH]1
- IC50 [3]: 18.6 µM
- IC50 ([2]; read-out: IC50): 8.9 µM

Compound: CCCc1nc(-c2ccccc2)[nH]c1CN[C@@H]1C[C@@H]2C[C@H]([C@H]1C)C2(C)C
- IC50 [3]: 16.1 µM
- IC50 ([2]; read-out: IC50): 12.3 µM

Compound: Cc1ncc(CN[C@@H]2C[C@@H]3C[C@H]([C@H]2C)C3(C)C)[nH]1
- IC50 [2]: Not Active

Compound: CCCc1nc(C(C)C)[nH]c1CN[C@@H]1C[C@@H]2C[C@H]([C@H]1C)C2(C)C
- IC50 [3]: 11.3 µM
- IC50 ([2]; read-out: IC50): 8.8 µM

Compound: CCCc1nc[nH]c1CN[C@@H]1C[C@@H]2C[C@H]([C@H]1C)C2(C)C
- inhibition [4]: 3.47%
- IC50 [3]: 7.3 µM
- IC50 ([2]; read-out: IC50): 3.4 µM

Compound: C[C@@H]1[C@H]2C[C@@H](C[C@H]1NCc1cnc(-c3ccccc3)[nH]1)C2(C)C
- IC50 [3]: 11 µM
- IC50 ([2]; read-out: IC50): 9 µM

Compound: CCCc1nc(C2CC2)[nH]c1CN[C@@H]1C[C@@H]2C[C@H]([C@H]1C)C2(C)C
- IC50 [3]: 9.7 µM
- IC50 ([2]; read-out: IC50): 7.3 µM

Compound: C[C@@H]1[C@H]2C[C@@H](C[C@H]1NCc1[nH]cnc1-c1ccccc1)C2(C)C
- IC50 [2]: Not Active

Compound: NC12CC3CC(CC(C3)C1)C2 [AMANTADINE]
- inhibition [4]: 24.3%
- IC50 ([2]; read-out: IC50): 337 µM

Compound: CCCCc1ncc(CN[C@@H]2C[C@@H]3C[C@H]([C@H]2C)C3(C)C)[nH]1
- IC50 [2]: Not Active

Compound: CCc1nc[nH]c1CN[C@@H]1C[C@@H]2C[C@H]([C@H]1C)C2(C)C
- IC50 [2]: Not Active

Compound: CCc1ncc(CN[C@@H]2C[C@@H]3C[C@H]([C@H]2C)C3(C)C)[nH]1
- IC50 ([2]; read-out: IC50): 9.5 µM

Compound: Cc1nc(C2CC2)[nH]c1CN[C@@H]1C[C@@H]2C[C@H]([C@H]1C)C2(C)C
- IC50 [3]: 21.4 µM
- IC50 ([2]; read-out: IC50): 9.4 µM

Compound: C[C@@H]1[C@H]2C[C@@H](C[C@H]1NCc1[nH]cnc1C(C)(C)C)C2(C)C
- IC50 [2]: Not Active

Compound: C[C@@H]1[C@H]2C[C@@H](C[C@H]1NCc1cnc(C3CCCCC3)[nH]1)C2(C)C
- IC50 [2]: Not Active

Compound: CC(C)c1ncc(CN[C@@H]2C[C@@H]3C[C@H]([C@H]2C)C3(C)C)[nH]1
- IC50 [2]: Not Active

Compound: CCc1nc(C)c(CN[C@@H]2C[C@@H]3C[C@H]([C@H]2C)C3(C)C)[nH]1
- inhibition [4]: 1.73%
- IC50 [2]: Not Active

Compound: C[C@@H]1[C@H]2C[C@@H](C[C@H]1NCc1[nH]cnc1C1CC1)C2(C)C
- IC50 [2]: Not Active

Compound: Cc1nc(C(C)C)[nH]c1CN[C@@H]1C[C@@H]2C[C@H]([C@H]1C)C2(C)C
- IC50 [2]: Not Active

Compound: C[C@@H]1[C@H]2C[C@@H](C[C@H]1NCc1cncn1C)C2(C)C
- IC50 [2]: Not Active

Compound: C[C@@H]1[C@H]2C[C@@H](C[C@H]1NCc1cnc(-c3cccs3)[nH]1)C2(C)C
- IC50 [2]: Not Active

From ChEMBL document CHEMBL3763156, “Imidazole-based pinanamine derivatives: Discovery of dual inhibitors of the wild-type and drug-resistant mutant of the influenza A virus” (Eur J Med Chem, 2016)
